Calls of active or inactive are those of the source. The calls are words filed in the database; no cut-off is given here.
tested on: not listed separately; assay: Selectivity index, ratio of IC50 for African green monkey Vero cells to IC50 for Trypanosoma cruzi IRHOD/CO/2008/SN3 DTU 1 epimastigotes; assay type: toxicity; conditions: read-out: Ratio IC50
Method in brief: (§1)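 SI is Vero IC50 divided by the IC50 for the stated parasite form. For Vero cytotoxicity, cells were seeded at 1.25×10^4 mL^-1 with compounds at 1000–1 µM, incubated 48 h, then given resazurin for a further 24 h (72 h total), with absorbance read at 570/600 nm. Triplicate, four determinations.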

Row | Compound | selectivity ratio
1 | COc1ccc(C(=O)CCN2CCN(c3ccc(F)cc3)CC2)cc1 | 27.9
2 | COc1ccc(C(=O)CCN2CCN(c3ccc(Cl)cc3)CC2)cc1 | 47.8

tested on: not listed separately; assay: Selectivity index, ratio of IC50 for African green monkey Vero cells to IC50 for Trypanosoma cruzi TINF/CH/1956/Tulahuen DTU 6 trypamastigotes derived from infected Balb/c albino mouse; assay type: toxicity; conditions: read-out: Ratio IC50; method in brief: as §1

Row | Compound | selectivity ratio
3 | COc1ccc(C(=O)CCN2CCN(c3ccc(F)cc3)CC2)cc1 | 47.4
4 | COc1ccc(C(=O)CCN2CCN(c3ccc(Cl)cc3)CC2)cc1 | 103

tested on: Trypanosoma cruzi; assay: Trypanocidal activity against Trypanosoma cruzi MHOM/Pe/2011/Arequipa DTU 5 amastigotes infected in African green monkey Vero cells after 72 hrs by Giemsa-staining based microscopic assay; assay type: functional, organism-based; conditions: MHOM/Pe/2011/Arequipa DTU 5, Vero
Method in brief: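 Vero cells were seeded at 1×10^4/well on coverslips. After 24 h they were infected with culture-derived trypomastigotes (MOI 1:10, 24 h), then washed. Compounds were added at 100–0.2 µM (DMSO 0.01% v/v) for 72 h at 37 °C, 5% CO2. Slides were methanol-fixed and Giemsa-stained; amastigotes and infected cells were counted over 500 host cells. IC50 was derived by curve fitting; triplicate wells, four separate determinations.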

Row | Compound | IC50
5 | COc1ccc(C(=O)CCN2CCN(c3ccc(F)cc3)CC2)cc1 | 0.6 µM
6 | COc1ccc(C(=O)CCN2CCN(c3ccc(Cl)cc3)CC2)cc1 | 3.6 µM

tested on: Mus musculus; assay: Hepatotoxicity in Balb/c mouse infected with Trypanosoma cruzi MHOM/Pe/2011/Arequipa DTU 5 trypamastigotes assessed as change in alkaline phosphatase level at […], po once daily for 5 consecutive days starting from day 75 post infection measured on day 127 post infection by biochemical analysis relative to control; assay type: toxicity, organism-based; conditions: in vivo
Method in brief: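 Serum clinical chemistry in Arequipa-infected female BALB/c mice. Oral 20 mg·kg-1 per day for 5 days, started day 10 or day 75 pi. Samples taken at day 16 pi or day 81 pi, and on necropsy day. Markers: CK-MB and LDH (U/L), AST, ALT and alkaline phosphatase (U/L), total bilirubin. Results scored relative to infected untreated controls; uninfected reference n = 15.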

Row | Compound | Activity
7 | COc1ccc(C(=O)CCN2CCN(c3ccc(F)cc3)CC2)cc1 | < 10%
8 | COc1ccc(C(=O)CCN2CCN(c3ccc(Cl)cc3)CC2)cc1 | < 10%

tested on: not listed separately; assay: Selectivity index, ratio of IC50 for African green monkey Vero cells to IC50 for Trypanosoma cruzi MHOM/Pe/2011/Arequipa DTU 5 trypamastigotes derived from infected Balb/c albino mouse; assay type: toxicity; conditions: read-out: Ratio IC50; method in brief: as §1

Row | Compound | selectivity ratio
9 | COc1ccc(C(=O)CCN2CCN(c3ccc(F)cc3)CC2)cc1 | 49.1
10 | COc1ccc(C(=O)CCN2CCN(c3ccc(Cl)cc3)CC2)cc1 | 89.6

molecular target: T1, Superoxide dismutase (Trypanosoma cruzi (strain CL Brener)) (UniProt Q4DCQ3); assay: Inhibition of Trypanosoma cruzi MHOM/Pe/2011/Arequipa DTU 5 epimastigotes Fe-SOD at 50 uM by UV-Visible spectrophotometric method relative to control; conditions: not given
T1 sequence (whole entry): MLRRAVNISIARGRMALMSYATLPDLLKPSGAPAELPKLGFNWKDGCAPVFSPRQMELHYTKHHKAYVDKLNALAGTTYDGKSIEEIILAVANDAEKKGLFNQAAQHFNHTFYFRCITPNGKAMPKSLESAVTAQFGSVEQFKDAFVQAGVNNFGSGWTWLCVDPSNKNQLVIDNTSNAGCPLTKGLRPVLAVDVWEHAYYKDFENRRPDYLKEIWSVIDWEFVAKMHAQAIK
Method in brief: (§2)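 SOD activity of parasite Fe-SOD and human CuZn-SOD was measured spectrophotometrically by the Beyer and Fridovich method, with compounds at 1–100 µM. Values are averages of three rate determinations; IC50 was obtained by linear regression and differences were tested by Newman-Keuls.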

Row | Compound | inhibition
11 | COc1ccc(C(=O)CCN2CCN(c3ccc(F)cc3)CC2)cc1 | 100%
12 | COc1ccc(C(=O)CCN2CCN(c3ccc(Cl)cc3)CC2)cc1 | 100%

tested on: Trypanosoma cruzi; assay: Trypanocidal activity against Trypanosoma cruzi IRHOD/CO/2008/SN3 DTU 1 trypamastigotes derived from infected Balb/c albino mouse after 24 hrs by resazurin dye based assay; assay type: functional, organism-based; conditions: IRHOD/CO/2008/SN3 DTU 1, 24 h
Method in brief: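 Bloodstream trypomastigotes taken from mice at peak parasitaemia were seeded at 2×10^6 mL^-1 in RPMI with 10% FBS. Compounds were added at 50–0.2 µM and incubated 24 h at 37 °C, 5% CO2, then with resazurin for 4 h. SDS was added and absorbance read at 570/600 nm. IC50 was fitted; triplicate, four separate determinations.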

Row | Compound | IC50
13 | COc1ccc(C(=O)CCN2CCN(c3ccc(F)cc3)CC2)cc1 | 1.4 µM
14 | COc1ccc(C(=O)CCN2CCN(c3ccc(Cl)cc3)CC2)cc1 | 3.9 µM

tested on: Mus musculus; assay: Toxicity in Balb/c mouse assessed as reduction in body mass at […], po once daily for 5 consecutive days starting from day 10 post infection relative to control; assay type: organism-based; parameters: scale not given: the % may be the effect or the level left; conditions: in vivo
Method in brief: (§3)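 Infected female BALB/c mice, six per group, received oral doses of 20 mg·kg^-1/day for 5 consecutive days (total 100 mg·kg^-1) in 5% DMSO/0.5% HPMC vehicle, from day 10 or day 75 pi. Body mass and deaths were monitored during and after treatment.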

Row | Compound | Activity
15 | COc1ccc(C(=O)CCN2CCN(c3ccc(F)cc3)CC2)cc1 | > 10%
16 | COc1ccc(C(=O)CCN2CCN(c3ccc(Cl)cc3)CC2)cc1 | > 10%

tested on: Mus musculus; assay: Toxicity in Balb/c mouse assessed as reduction in body mass at […], po once daily for 5 consecutive days starting from day 75 post infection relative to control; assay type: organism-based; parameters: scale not given: the % may be the effect or the level left; conditions: in vivo; method in brief: as §3

Row | Compound | Activity
17 | COc1ccc(C(=O)CCN2CCN(c3ccc(F)cc3)CC2)cc1 | > 10%
18 | COc1ccc(C(=O)CCN2CCN(c3ccc(Cl)cc3)CC2)cc1 | > 10%

tested on: Trypanosoma cruzi; assay: Antitrypanosomal activity against Trypanosoma cruzi MHOM/Pe/2011/Arequipa DTU 5 epimastigotes assessed as effect on parasite glycolytic pathway by measuring reduction in pyruvate excretion at IC25 after 72 hrs by 1H NMR method; assay type: functional, organism-based; conditions: not given
Method in brief: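 Arequipa epimastigotes exposed at IC25 for 72 h alongside an untreated control. Excreted catabolites were analysed by 1H NMR, and each peak is reported as % variation versus the control. Three separate determinations.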

Row | Compound | Activity
19 | COc1ccc(C(=O)CCN2CCN(c3ccc(F)cc3)CC2)cc1 | Active
20 | COc1ccc(C(=O)CCN2CCN(c3ccc(Cl)cc3)CC2)cc1 | inactive

tested on: Trypanosoma cruzi; assay: Antitrypanosomal activity against Trypanosoma cruzi MHOM/Pe/2011/Arequipa DTU 5 trypamastigotes infected in Balb/c mouse assessed as reduction in Ig-G level in serum at 100 mg/kg, po pretreated once daily for 5 consecutive days starting from day 10 post infection followed by cyclophosphamide-induced immunosuppression on day 100 post infection every 4 days for a maximum of 3 doses measured on day 127 post infection by ELISA; assay type: functional, organism-based; conditions: not given

Row | Compound | Activity
21 | COc1ccc(C(=O)CCN2CCN(c3ccc(F)cc3)CC2)cc1 | inactive
22 | COc1ccc(C(=O)CCN2CCN(c3ccc(Cl)cc3)CC2)cc1 | Active

tested on: Mus musculus; assay: Hepatotoxicity in Balb/c mouse infected with Trypanosoma cruzi MHOM/Pe/2011/Arequipa DTU 5 trypamastigotes assessed as change in total bilirubin level at […], po once daily for 5 consecutive days starting from day 75 post infection measured on day 127 post infection by biochemical analysis relative to control; assay type: toxicity, organism-based; conditions: in vivo

Row | Compound | Activity
23 | COc1ccc(C(=O)CCN2CCN(c3ccc(F)cc3)CC2)cc1 | < 10%
24 | COc1ccc(C(=O)CCN2CCN(c3ccc(Cl)cc3)CC2)cc1 | < 10%

tested on: Trypanosoma cruzi; assay: Trypanocidal activity against Trypanosoma cruzi TINF/CH/1956/Tulahuen DTU 6 epimastigotes after 48 hrs by resazurin dye based assay; assay type: functional, organism-based; conditions: TINF/CH/1956/Tulahuen DTU 6, 48 h
Method in brief: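 Exponential-phase epimastigotes were seeded at 5×10^5 mL^-1 with compounds at 100–0.2 µM (DMSO 0.01% v/v) at 28 °C. After 48 h, resazurin was added for another 24 h. SDS was then added and absorbance read at 570 and 600 nm.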

Row | Compound | IC50
25 | COc1ccc(C(=O)CCN2CCN(c3ccc(F)cc3)CC2)cc1 | 1.8 µM
26 | COc1ccc(C(=O)CCN2CCN(c3ccc(Cl)cc3)CC2)cc1 | 7.3 µM

tested on: not listed separately; assay: Selectivity index, ratio of IC50 for African green monkey Vero cells to IC50 for Trypanosoma cruzi IRHOD/CO/2008/SN3 DTU 1 trypamastigotes derived from infected Balb/c albino mouse; assay type: toxicity; conditions: read-out: Ratio IC50; method in brief: as §1

Row | Compound | selectivity ratio
27 | COc1ccc(C(=O)CCN2CCN(c3ccc(F)cc3)CC2)cc1 | 39.9
28 | COc1ccc(C(=O)CCN2CCN(c3ccc(Cl)cc3)CC2)cc1 | 76.1

tested on: Trypanosoma cruzi; assay: Induction of mitochondrial membrane potential disruption in Trypanosoma cruzi MHOM/Pe/2011/Arequipa DTU 5 epimastigotes assessed as inhibition of DNA replication and RNA synthesis at IC25 after 72 hrs by acridine orange staining based flow cytometry relative to control; assay type: functional; conditions: not given
Method in brief: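 Arequipa epimastigotes were exposed for 72 h at IC25. DNA/RNA content was measured as acridine orange fluorescence by flow cytometry and compared with untreated control.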

Row | Compound | inhibition (INH)
29 | COc1ccc(C(=O)CCN2CCN(c3ccc(F)cc3)CC2)cc1 | 24.6%
30 | COc1ccc(C(=O)CCN2CCN(c3ccc(Cl)cc3)CC2)cc1 | 18%

molecular target: T2, Superoxide dismutase (Trypanosoma cruzi (strain CL Brener), UniProt Q4DCQ3); assay: Inhibition of Trypanosoma cruzi MHOM/Pe/2011/Arequipa DTU 5 epimastigotes Fe-SOD by UV-Visible spectrophotometric method; conditions: not given; method in brief: as §2
T2 sequence (Q4DCQ3 whole entry): T1 sequence (whole entry)

Row | Compound | IC50
31 | COc1ccc(C(=O)CCN2CCN(c3ccc(F)cc3)CC2)cc1 | 7.8 µM
32 | COc1ccc(C(=O)CCN2CCN(c3ccc(Cl)cc3)CC2)cc1 | 6.5 µM

tested on: Vero; assay: Cytotoxicity against African green monkey Vero cells assessed as reduction in cell viability after 72 hrs by resazurin dye based assay; conditions: Chlorocebus sabaeus
Method in brief: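 Vero monkey kidney cells grown at 37 °C, 5 % CO2, in RPMI with 10 % heat-inactivated FBS. Seeded at 1.25 × 10^4 mL-1 with compound at 1000 to 1 µM (DMSO 0.01 % v/v). After 48 h, resazurin added for a further 24 h, then SDS. Absorbance read at 570/600 nm. IC50 from triplicates in four separate determinations.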

Row | Compound | IC50
33 | COc1ccc(C(=O)CCN2CCN(c3ccc(F)cc3)CC2)cc1 | 55 µM
34 | COc1ccc(C(=O)CCN2CCN(c3ccc(Cl)cc3)CC2)cc1 | 300 µM
